Test system: MS2 coat protein
Test: apparent Kd, MS2 coat protein; higher = weaker binding; RNA-MaP array; FMN 200 µM where present
Summary of the method: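 Binding was read on Illumina sequencing-chip clusters where stalled E. coli RNA polymerase had transcribed each design. A titration of SNAP-549-labelled MS2 coat protein began at 0.7 or 1.5 nM and doubled to 3 µM, once without ligand and once with constant ligand, in 100 mM Tris-HCl pH 7.5, 80 mM KCl, 4 mM MgCl2, BSA, DTT, yeast tRNA and Tween-20. The apparent Kd is the median of filtered per-cluster binding-curve fits, based on green signal normalised to red-channel RNA signal and control-cluster median Fmax.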

[1] = designed as: ON switch for flavin mononucleotide, no ligand
[2] = ligand present: flavin mononucleotide, designed as: ON switch for flavin mononucleotide
[3] = designed as: OFF switch for flavin mononucleotide, no ligand
[4] = ligand present: flavin mononucleotide, designed as: OFF switch for flavin mononucleotide

Row | Sequence | apparent Kd [1] | apparent Kd [2] | apparent Kd [3] | apparent Kd [4]
1 | GGUCUGAUAUGAGGAUAUGCUCAGGAAUACUGAGCAGAAGGCAUGUGAAAACAUGAGGAUCACCCAUGUGAUCAAUACAGACCA | 147 nM | 23.7 nM | – | –
2 | GUAUACGAUGAGGAUAUAUGAUAUCAAAGCAUCAUAGAAGGCAUCACAUGAGGAUCACCCAUGUGAUCUUCUUU | – | – | 18.1 nM | 65.2 nM
3 | UUAUGGUUCAAGAAGGAUGUAUUUGACUUAUACAUAGGAUAUUGUUAAAUUGAUAAUUAAUGUAACAUGAGGAUCACCCAUGUA | 8.1 nM | 7.39 nM | – | –
4 | GACUGAUUACAGAAGGUGUAAGACAUGAGGAUCACCCAUGUGUAAAAGGGUAUAUUUGAAUAUAACAAGGAUAUGUUUUAAUCA | 75.1 nM | 49.3 nM | – | –
5 | ACAUGAGAUUUAGGAUAUAUAGUACCUACAUGUGACAUGAGGAUCACCCAUGUGGUAAGUAUGACAUAGAAGGAAAAGAUAUGU | 66 nM | 67 nM | – | –
6 | UCGGCGCGAGGAUAUGCGGUUUGUGCUUCGGGCCCUCGCGUACAUGAGGAUCACCCAUGUAGAAGGCGCGCCGC | – | – | 201 nM | 123 nM
7 | UGUAUGGACAGAGGAUAUACAGAUAGGAUCUACUAUCAAACAGUCCUGACAUGAGGAUCACCCAUGUAGAAGGCUGUCCAUACU | – | – | 22.8 nM | 105 nM
8 | UGUGCGUCAGGAUAUUCUACUUAUUACAUGAGGAUCACCCAUGUGUAUGUACAAGGGUGUGAAGAAGGGACUUGUC | – | – | 935 nM | 305 nM
9 | AAUUAGGUCACAGGAUAUACUACUUCCAAUGCUGUAGAAGGGUGACACAUUCUUUGCUGACAUGAGGAUCACCCAUGUAACCAC | 231 nM | 41 nM | – | –
10 | GGACCGCUUAGAAUUAGCGGCCGGCAGGAUAUGACAUGAGGAUCACCCAUGUGAACUCCAUUGGGUCAGAAGGGCCACGACACA | – | – | 23.9 nM | 86.4 nM
11 | GAGGAAAGGUAGCCCGACGUACCAGCAGAAGGGUGAUCAGACAUGAGGAUCACCCAUGUAGGAACACAGGAUAUGCAUGCACUU | 80 nM | 27.8 nM | – | –
12 | UCUGGAGCAGGAUAUAUAUGACGUGCUUCGGCACGAAGAUCACAUGAGGAUCACCCAUGUAGAAGGGCUCCAGA | – | – | 109 nM | 946 nM
13 | GGCGGGCGAAACAUGAGGAUCACCCAUGUGUUAUACUUAAUAUAGGAUAUGUUUAUACUUUUUGGGCAGAAGGAUGCGCCUGCC | 37.9 nM | 33.4 nM | – | –
14 | GGUUUUUCUGAGGAUAUUGCAUCACCCGAUUUAUAAGAAGGCAGAACAUGAGGAUCACCCAUGUGGGUUUCUAG | – | – | 19.4 nM | 24.8 nM
15 | GCUGGUCGAGGAUAUACAUGACGUGCUUCGGCACGAGGUCUACAUGAGGAUCACCCAUGUAGAAGGCGACCAGC | – | – | 30.8 nM | 225 nM
16 | GUCUCGAUGUAAGGAUAUGCAGUGGAAUACACUGCAGAAGGUACAUGAGGAUCACCCAUGUAACUCUAAUAAUAAUAACGAGAC | – | – | 12 nM | 19.2 nM
17 | UUAUUAUAUGUAGGAUAUGCAUAUUAUUAUUAUGCAGAAGGACAUGAGGAUCACCCAUGUAUAUUAUUAUUAUAUAUUAUAUAU | – | – | 30.1 nM | 53.7 nM
18 | AACAAUCUAUCUGAGGAUAUCAUGAAAUAAACAUGAGGAUCACCCAUGUGCAGGAAAUCUGCAUAUGAGAAGGCAGAUAGAUUGA | 1340 nM | 56.1 nM | – | –
19 | GGAGGACGAAACAUGAGGAUCACCCAUGUGUUAUAAUUAAUAUAGGAUAUGUUUAUACUUUUUGGGCAGAAGGAUGAUAAUGUU | 22.2 nM | 19.7 nM | – | –
20 | UGUUCUAUGUAGAAGGCCCAUAUCUGUACUUAGGGAGGAUAUACAUGAGGAUCACCCAUGUGUAGAGCUGGUGGACUGGUCAGC | – | – | 16.5 nM | 37.2 nM
21 | GACUUGUUAGGAUAUCUUACAUUUGCAUCAUAGUAACCAUUGGAGAAGGGACAUGAGGAUCACCCAUGUUUGGA | – | – | 31.6 nM | 30.1 nM
22 | ACAUGAGGAUCACCCAUGUUUUCAGGGACUUCAAUUAUUUGUAGAAGGAUGUUUACUUGUUAGUCAUAGGAUAUACAAUUAAAU | – | – | 12.2 nM | 12.9 nM
23 | AAUAUGGGAGGAUAUGCAUAGAUAAAGAAACAUGUUCAACCACAUGAGGAUCACCCAUGUAGAAGGCCCAUAUA | – | – | 34.6 nM | 129 nM
24 | UAGGACUACGUAGGAUAUGUAGUAGAUUACUACAUGAGGAUCACCCAUGUAAGCAUGUGAUUAGGACAGAAGGACGUGGUAAAU | 24.8 nM | 8.91 nM | – | –
25 | CUCAAACAUGAGGAUCACCCAUGUGUUGUCAUGGGAGGAUAUCCCAGUUCGGUGACGUCGGGAGAAGGCCUAUGUC | 113 nM | 35.2 nM | – | –
26 | CGAACUAAGUAGAAGGCUGUCUUAAAAUAGGACAGAGGAUAUACAUGAGGAUCACCCAUGUACUCCUUUAAUAAGUUUGAAAUA | – | – | 5.84 nM | 6.48 nM
27 | AUUAUGAAGCAGUUAUAACUCUAAACAUGAGGAUCACCCAUGUAGGAUAUCAGCACGAUAAGUGCUGAGAAGGACAUCUGCUUC | – | – | 15.3 nM | 18.4 nM
28 | GUGGUCAGACAUGAGGAUCACCCAUGUGGAAUAAAUAAGGAAAAGGAUAUCGAAUAUAGGAUAUACGAGAAGGUUUGGUUGGUG | 96.5 nM | 98.8 nM | – | –

Row | Sequence | apparent Kd [1] | apparent Kd [2] | apparent Kd [3] | apparent Kd [4]
29 | UGCUACGUUUCGUAGCAGCUAGGUGAGGAUAUUCAAUUUUUCACAUGAGGAUCACCCAUGUAUGUGAAGAAGGCGCCUAGAAAC | 11.6 nM | 4.61 nM | – | –
30 | GCUAGACGUCGAGGAUAUGGGUGUGCGAGUCUUGGCACUGGACAUGAGGAUCACCCAUGUCGCUUCCAGAAGGCGACGUCCCUA | 38.6 nM | 6.39 nM | – | –
31 | AAAAAGUGAGGAUAUACAUGAGGAUCACCCAUGUUAAAAAAGGAAAAAAAAAAAAAAUGUAGAAGGCGCAAAAA | – | – | 45.3 nM | 44 nM
32 | CGUGAAAACAUAGGAUAUUGUUACAUGAGGAUCACCCAUGUCAACCAUUUAUCUCAAAUUGUUGACAAGAAGGAUGAGGUCACG | 118 nM | 38.9 nM | – | –
33 | UUUAUAAAUUAGAAGGCGAGAUGAAUUACAAUAGACAUGAGGAUCACCCAUGUGUACCCAUGUUUUGAGGAUAUAGUCAUAUAU | 743 nM | 585 nM | – | –
34 | UGGUACUAGGGAGGAUAUGGGACGAUACAUGAGGAUCACCCAUGUUUAAGAAUGCCGAGAGGCAACUAGAAGGCCCUAGUACCU | 494 nM | 21.7 nM | – | –
35 | GCUCUAUGCGAGAAGGCGUGCAACAUGAGGAUCACCCAUGUCAGAGAUAUGAGGAUAUUGCAUAGAGCAAAAGACGGAAACGUC | 6.68 nM | 4.48 nM | – | –
36 | CACUCGUGUCUAGGAUAUGAGUGACAAGCGCGAGAUUUUCUCGCCGCUAGCUCAGAAGGAGACAUGAGGAUCACCCAUGUAAGG | – | – | 59.7 nM | 12.5 nM
37 | GUAGAGUAGUGAGGAUAUACGAGUUCGAUAGAACGGCGAUCCAAUAAUACAUGAGGAUCACCCAUGUAGAAGGCACUUCUCUAC | – | – | 9.33 nM | 112 nM
38 | CUGCAGUAAGGAUAUACAUGAGGAUCACCCAUGUAGCAACUUACAUAACGAAACGCAUGUAGAAGGUACCAGAU | – | – | 14 nM | 15.4 nM
39 | CGGGAGGAAGGAUAUACACGGCCUCCUAGAAUAAAUCCUGGACAUGAGGAUCACCCAUGUAGAAGGUCCACCGA | – | – | 18.9 nM | 24.4 nM
40 | UGUAUGGACAGAGGAUAUACAGAUAGGAUCUACUAUCAAACAGUCCUAACAUGAGGAUCACCCAUGUAGAAGGCUGUCCAUACU | – | – | 20.6 nM | 82.1 nM
41 | GUCAGCUCGUCAGGAUAUACAACACUGCUUCGGCAGUGUAUUAAGAUCACAUGAGGAUCACCCAUGUAGAAGGCACGAGCUGAU | – | – | 7.39 nM | 7.56 nM
42 | UAUUAACACGAAGGAUAUGGUUACAUGAGGAUCACCCAUGUAUGUAUAUUGAUCUAGAUUUUUGACCAGAAGGUCGUGAGUAAA | – | – | 23.9 nM | 38.2 nM
43 | GUCCUCUUGACAUGAGGAUCACCCAUGUAUUAUUUGUUAACUGAGGAUAUACUCUUAUUUUUUAUGUAGAAGGCAGAUUUGUUC | – | – | 40.9 nM | 52.5 nM
44 | AAGAAGUGAGGAUAUGCUGCUCGUCACUUGCGUGAUGAGUAGCAGAAGGCACAUGAGGAUCACCCAUGUGAAGA | – | – | 25.1 nM | 42.2 nM
45 | AUGGUACAUGAGGAUCACCCAUGUUAGGAUAUCGCGUGAGGUAAAACUUACACACACACGAGAAGGGACGACAU | – | – | 65.2 nM | 46.7 nM
46 | GUAGCUAUCGGAGGAUAUUCAUACCGGAAACGGACAUGAGGAUCACCCAUGUGGCGAAAGCCUUGGGAGAAGGCCGAUAGCUAC | 601 nM | 20.8 nM | – | –
47 | UCCCUAAGGCAGGCCGACCAUACAUGAGGAUCACCCAUGUCGAGAAGGUGCUCACGGGUGGGUGGCAAGGAUAUCGGGUCGGAU | 92.9 nM | 43.6 nM | – | –
48 | UUUGCAUUCCGAGGAUAUUCAUUUAAUGACUUCACAUGAGGAUCACCCAUGUGGCGAUAGCCUAGGGAGAAGGCGGUUUGCUUU | 24.4 nM | 19.6 nM | – | –
49 | CCGGCCGCCGUGAGGAUAUGCCCGCGCGCCCGCGGGCAGAAGGCACAUGAGGAUCACCCAUGUCCCGCGGCACC | – | – | 13.8 nM | 15.7 nM
50 | UACAAUCUAUCUGAGGAUAUCAUGAAAAAAACAUGAGGAUCACCCAUGUGCAGGAAAACUGCAUAUGAGAAGGCAGAUAGAUUGA | 873 nM | 26.9 nM | – | –
51 | UUUGGGUGGCUGGAGGAUAUCCUGGUUGUUACAUGAGGAUCACCCAUGUGCCGCGCGGUGCGCUGGGAGAAGGCUGGCGGCCGUU | 130 nM | 27.6 nM | – | –
52 | AUAAAUAAGGCGCACAUGAGGAUCACCCAUGUACGGACUAGCAAGGAUAUCAGCGUCGGGUGCAAUGAGAAGGUGUGUGUCAAG | 45.1 nM | 74.4 nM | – | –
53 | UUCGUGCAGCUUUGUUGUACGCGUACAUGAGGAUCACCCAUGUAGGAUAUGGUACGCUUUGCGUGCUAGAAGGAUAUGGAGAGG | – | – | 13.2 nM | 15.4 nM
54 | AAGUAGGAAGGAUAUACAUGGAUAUACAUUCAUGUGGACCUACAUGAGGAUCACCCAUGUAGAAGGUCCUAAUA | – | – | 18.1 nM | 12.1 nM
55 | CUCAAACAUGAGGAUCACCCAUGUGUUGUCAUGGGAGGAUAUCCAAGUUCGUUGUAGUCGGGAGAAGGCCUAUGUC | 213 nM | 41.1 nM | – | –
